UCH37 DUB inh: inhibitors of human deubiquitinating enzyme UCH37 | Q9Y5K5 | purified proteasome/UCH37, Ub-AMC cleavage fluorescence | inhibition, % (test concentration not listed) | 0.33% of 330,000 active | AID 588478;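 active = mean inhibition over replicate wells above about 20%, limit read from the data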;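 note: 0% = compound-free wells with enzyme and 100% = wells lacking proteasome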
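system = Proteasome-associated human UCH37 deubiquitinase | amount = 0.15 nM proteasome as dispensed | medium = pH 7.4 Tris-HCl (50 mM) with ovalbumin, ATP-MgCl2, DTT | incubation = 30 min preincubation with enzyme, 25 min cleavage at room temperature | detection = AMC fluorescence 355/460 nm | read-out basis = percent inhibition | controls = no-proteasome and no-compound wells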
ATG4B inhibitor: inhibitors of human ATG4B cysteine protease; Q9Y4P1; ATG4B cleavage of LC3-PLA2, NBD-HPC fluorescence, 1 h; inhibition, % at 8.33 µM; 0.51% of 340,000 active; in the data active = inhibition above about 40%
Target sequence (Q9Y4P1 whole entry, looked up): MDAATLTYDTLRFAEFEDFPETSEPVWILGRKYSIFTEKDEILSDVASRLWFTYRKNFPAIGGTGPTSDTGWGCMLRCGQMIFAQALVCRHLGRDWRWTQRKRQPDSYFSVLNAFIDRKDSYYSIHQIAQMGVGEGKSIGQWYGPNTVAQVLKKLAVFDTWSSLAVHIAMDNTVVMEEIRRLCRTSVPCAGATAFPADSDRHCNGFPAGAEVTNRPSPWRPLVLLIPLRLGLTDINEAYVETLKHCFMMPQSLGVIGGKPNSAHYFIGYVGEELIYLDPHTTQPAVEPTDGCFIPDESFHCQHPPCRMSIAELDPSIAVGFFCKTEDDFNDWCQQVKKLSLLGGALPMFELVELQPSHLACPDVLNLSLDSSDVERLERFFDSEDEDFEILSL
NALP3 yeast inh: blocks the NALP3 inflammasome reconstituted in yeast | Yeast reconstituted NLRP3/ASC/caspase-1, beta-gal luminescence, 24 h | inhibition, % at 10 µM | 0.39% of 330,000 active | AID 2825;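 active = inhibition of 50% or more; inactive = inhibition below 50%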;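 note: plate controls were induced DMSO wells for no effect and uninduced yeast grown without galactose for full effect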
Calb FLC: C. albicans growth modulation with fluconazole; C. albicans CaCi-2 + fluconazole, Alamar Blue growth, 48 h; growth inhibition, % (test concentration not listed); 0.57% of 300,000 active;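 active = growth inhibition above about 58% in most replicates, limit read from the data, passing the limit was not always enough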;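 note: all wells also contain fluconazole at 8 µg/ml as a sub-toxic cotreatment; 0% = median of DMSO wells and 100% = median of geldanamycin control wells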
ALR inh: human ALR oxidase inhibition via reduced H2O2. P55789. purified ALR, DTT oxidation, H2O2 HRP-luminol luminescence. inhibition, % (test concentration not listed). 3.8% of 290,000 active. AID 485317;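 active = mean replicate inhibition above about 79%, with every replicate also reaching it, limit read from the data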
NALP1 yeast inh: NALP1 inhibition; S. cerevisiae NALP1/ASC/caspase-1 growth, X-gal OD620, 72 h; inhibition, % at 10 µM; 0.61% of 280,000 active; AID 2071; in the data active = inhibition mostly above about 24%, no sharp cut-off; inactive = mostly below about 32%
ATG4B confirm: ATG4B (human) inhibition, single-dose confirmed; shares compounds with ATG4B inhibitor; inhibition, % at 8.33 µM; AID 504757; ATG4B protease fluorescent substrate cleavage assay; 92% of 320 active; in the data active = inhibition above about 39%
PLA2 counter: PLA2 (human) inhibition in ATG4B counter-screen | 66% of 1,600 active | inhibition, % at 8.33 µM | shares compounds with ATG4B inhibitor | purified PLA2, NBD-C6-HPC fluorescence, 45 min | AID 588402; in the data active = inhibition above about 50%
Target sequence (P04054 whole entry, looked up): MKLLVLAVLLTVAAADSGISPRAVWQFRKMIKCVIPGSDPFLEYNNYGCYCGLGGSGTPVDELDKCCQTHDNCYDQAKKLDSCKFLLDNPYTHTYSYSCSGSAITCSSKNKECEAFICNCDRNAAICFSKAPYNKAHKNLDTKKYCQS
Active calls of the source: *; ? = inconclusive; · = not tested or not shown. Only some compounds are listed: those with a hit (about 4.8% of all), similar ones and a draw of the others.

SMILES	UCH37 DUB inh	ATG4B inhibitor	NALP3 yeast inh	Calb FLC	ALR inh	NALP1 yeast inh	PLA2 counter	others
Cc1cccc(N=Cc2cc(Br)cc(Cl)c2O)c1	7	40*	12	-7	16	18	31	ATG4B confirm=63*
CN1CCSc2ccc(C(=O)NCc3cccc(Br)c3)cc21	-129	41*	11	-2	27	3	57*
CN1CCS/C1=C/C=C1/SC(=S)N(Cc2ccccc2)C1=O	11	82*	·	8	-42	20	80*
Cc1cccc(C(=O)O/N=C2\CCCc3ccccc32)c1	·	45*	37	11	-6	-9	50
Cc1sc2nc(CSc3cccc(C(F)(F)F)c3)[nH]c(=O)c2c1C	·	8	6	-8	0	14	·
N#C/C(=C\c1coc2ccc(O)cc2c1=O)C(=O)Nc1nc2ccccc2s1	-7	54*	11	13	7	·	38
O=C(c1ccc(-c2nc3ccccc3s2)s1)N1CCOCC1	-68	-13	13	48	-4	25	·
COc1ccc(NN=C(C#N)C(=N)N2CCOCC2)cc1	11	·	·	·	·	·	·
CCCCNC(=S)NN=Cc1cc(C)ccc1C	3	·	·	·	·	·	·
O=C(O)CNC(=O)/C(=C\c1ccc2c(c1)OCO2)NC(=O)c1ccc(Br)cc1	7	11	7	11	5	-8	·
C=CCn1c(SCC(O)Cn2c3ccccc3c3ccccc32)nnc1-c1ccco1 (configuration not stated)	-1	46*	15	15	-4	-3	48
Cc1ccccc1OCC(=O)N/N=C/c1cn(Cc2ccccc2)c2ccccc12	·	23	8	17	-4	0	·
O=C(c1cc(-c2ccco2)on1)N1CCc2ccccc2C1	0	46*	17	?	2	2	58*
CC(=NN1CCN(c2ccccc2)CC1)c1ccco1	3	·	·	·	·	·	·
Cn1c(C=NNC(=O)c2ccccc2)nc2ccccc21	-103	·	·	·	·	·	·
C#CCOCCOCCOCCNc1nc(N2CCN(C(=O)CCCCCCCCCCNC(=O)[C@H](CCCCN)n3cc(C[C@@H](C)CC)nn3)CC2)nc(N2CCN(C(=O)CCCCCCCCCCNC(=O)[C@H](CCCN=C(N)N)n3cc(C[C@@H](C)CC)nn3)CC2)n1	·	88*	11	·	-21	·	81*
O=C(O)CN1C(=O)/C(=C\c2cc(Br)ccc2OCc2ccccc2F)SC1=S	24*	56*	8	-3	18	-1	51*
Cc1ccc(S(=O)(=O)/N=C2/NC(=O)/C(=C/c3ccc(Br)o3)S2)cc1	-8	39	-1	9	54	31	·
O=C(c1ccc(OC2CCN(Cc3ccc(C(F)(F)F)cc3)CC2)cc1)N1CCCCC1	-1	41*	33	-13	-4	29	51*
Cc1cccc2c1N(CCOc1ccc(C(C)(C)C)cc1)C(=O)C2=O	5	57*	13	10	-2	28	14	ATG4B confirm=52*
CCCOc1ccc(C(=O)NN=Cc2ccc(-c3ccc(S(=O)(=O)Nc4ncccn4)cc3)o2)cc1	-76	·	·	·	·	·	·
CC(=O)CSc1nc(N)c(C#N)c(-c2cccs2)c1C#N	-1	-13	3	?	4	16	·
Cc1ccccc1S(=O)(=O)N1[C@@H](c2ccc(Br)cc2)C(C(=O)O)=CC[C@H]1c1ccc(Cl)cc1	2	43*	-1	·	·	·	47	ATG4B confirm=46*
Cc1ccc(S(=O)(=O)Nc2nc3ccccc3nc2N2CCN(c3ccccc3F)CC2)cc1	2	61*	7	-7	-6	10	69*
CCOC(=O)N1CCC(=NNC(=O)c2cc3ccccc3cc2O)CC1	-2	-6	-1	44	·	19	·
SMILES	UCH37 DUB inh	ATG4B inhibitor	NALP3 yeast inh	Calb FLC	ALR inh	NALP1 yeast inh	PLA2 counter	others
CCOC(=O)C1CCCN(C(=O)c2c(-c3ccccc3Cl)noc2C)C1 (configuration not stated)	-2	-6	-7	6	-8	5	·
O=C(OC1CCc2ccccc2C1=O)c1ccccc1O (configuration not stated)	2	77*	12	·	·	6	79*
O=C(CN(c1cccc(C(F)(F)F)c1)S(=O)(=O)c1ccc(Cl)c([N+](=O)[O-])c1)NCc1ccccc1Cl	-2	54*	13	-7	-12	25	53*
COc1ccc(OC)c(NC(=O)c2nnn(Cc3ccccc3C)c2N)c1	2	60*	22	12	-15	10	64*
Cc1cccc(N2C(=O)CN(Cc3cccs3)C2=S)c1	0	52*	14	-4	-3	3	74*
Cc1ccccc1/C(N)=N/OC(=O)N1c2ccccc2Sc2ccccc21	0	54*	43	-1	39	9	60*
CC(C)c1ccc(NCCC(=O)c2cccs2)cc1	5	3	11	-3	·	49	·
Cc1cccc(Nc2ccccc2C(=O)OCC(=O)N(C)C2CCS(=O)(=O)C2)c1C (configuration not stated)	0	-12	0	-4	34	-1	·
CCc1ccc2nc(N(CCN(C)C)C(=O)/C=C/c3cccs3)sc2c1	0	-1	25	4	8	27	·
NC(=O)COc1ccc(C=NNC(=O)c2ccc(-c3ccccc3)cc2)cc1	-173	·	·	·	·	·	·
Cc1ccc(S(=O)(=O)N(CC(=O)NN=Cc2ccc(F)cc2)c2cccc3cccnc23)cc1	5	·	·	·	·	·	·
CCOC(=O)c1sc(NC(=O)CCCn2nc([N+](=O)[O-])c(Cl)c2C)c(C(=O)OCC)c1C	3	57*	-2	0	-6	24	52*
Cc1nn(Cc2c(Cl)cccc2Cl)c(C)c1NC(=O)CCCn1nc([N+](=O)[O-])c(Cl)c1C	2	46*	10	-4	-5	2	49	ATG4B confirm=70*
Cc1sc2nc(C(C)C)nc(SCC(=O)NCc3ccco3)c2c1C	4	42*	21	3	1	-4	47	ATG4B confirm=50*
CCn1c(N2CCN(S(=O)(=O)c3ccc(Cl)cc3)CC2)nc2ccccc21	5	60*	7	0	-112	-1	67*
COc1cccc(C=NNC(=O)c2ccoc2C)c1	1	·	·	·	·	·	·
CC(=NN1CCN(c2ccccc2)CC1)c1ccncc1	1	·	·	·	·	·	·
O=C(NNC(=S)Nc1ccc(Cl)c(Cl)c1)c1cccc([N+](=O)[O-])c1	-1	85*	41	-2	98*	·	91*
CCN(CC)Cc1c(C(=O)NN=Cc2ccccn2)nnn1-c1nonc1N	3	·	·	·	·	·	·
ON=C1CC(O)Cc2nonc21 (configuration not stated)	0	·	·	·	·	·	·
C/C(CCc1oc2ccccc2c1-c1ccc(C)o1)=N/O	·	61*	35	-6	2	25	64*
O=[N+]([O-])c1ccc(O)c2cccnc12	15	-3	24	22	-31	23	·
C=CCc1cccc(C=NNC(=O)CNc2ccccc2)c1O	-5	·	·	·	·	·	·
CCN(CC)c1ccc(C=NNC(=S)NC)c(O)c1	-21	·	·	·	·	·	·

Source: PubChem BioAssay
